Experiment [1] relates to Enterococcus faecium. The experiment can be described thus: Antimicrobial activity against glycopeptide-resistant Enterococcus faecium isolate HS0649 harboring MLST sequence type ST17 and pulsotype B expressing vanA gene cluster isolated from exudate of patient by Etest.
For experiment [2], the system named is Enterococcus faecium. As to the kind of experiment: Antimicrobial activity against Enterococcus faecium BM-0661 transconjugant by Etest. It is filed as functional. In a few lines: (§1)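 MIC by Etest on Mueller-Hinton agar, run per manufacturer's instructions and interpreted by CLSI recommendations. Same method for donor, recipient (BM4105RF, Fusr Rifr) and transconjugants. Transconjugants came from filter mating and were selected on BHI agar with rifampin (100 μg/ml) or fusidic acid (10 μg/ml) plus vancomycin (10 μg/ml).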

The subject of experiment [3] is Enterococcus faecium. The experiment can be described thus: Antimicrobial activity against glycopeptide-resistant Enterococcus faecium isolate HS08257 harboring MLST sequence type ST341 and pulsotype F expressing vanM gene cluster isolated from urine of patient by Etest.
Experiment [4] concerns Enterococcus faecium. The experiment can be described thus: Antimicrobial activity against glycopeptide-resistant Enterococcus faecium isolate HS05417 harboring MLST sequence type ST17 and pulsotype A expressing vanA gene cluster isolated from urine of patient by Etest.
Experiment [5] has as its system Enterococcus faecium. The experiment can be described thus: Antimicrobial activity against glycopeptide-resistant Enterococcus faecium isolate HS0661 harboring MLST sequence type ST78 and pulsotype C expressing vanM gene cluster isolated from exudate of patient by Etest.
Experiment [6] has as its system Enterococcus faecium. As to the kind of experiment: Antimicrobial activity against glycopeptide-resistant Enterococcus faecium isolate HS08369 harboring MLST sequence type ST18 and pulsotype G expressing vanM gene cluster isolated from urine of patient by Etest.
Experiment [7] relates to Enterococcus faecium. As to the kind of experiment: Antimicrobial activity against rifampin-, fusidic acid-resistant Enterococcus faecium BM-4105 by Etest. It is filed as functional. In a few lines: as §1
Experiment [8] deals with Enterococcus faecium. The experiment can be described thus: Antimicrobial activity against glycopeptide-resistant Enterococcus faecium isolate HS07261 harboring MLST sequence type ST78 and pulsotype D expressing vanM gene cluster isolated from urine of patient by Etest.
Experiment [9] deals with Enterococcus faecium. The experiment can be described thus: Antimicrobial activity against glycopeptide-resistant Enterococcus faecium isolate HS06188 harboring MLST sequence type ST78 and pulsotype A expressing vanA gene cluster isolated from urine of patient by Etest.
Experiment [10] deals with Enterococcus faecium. The experiment can be described thus: Antimicrobial activity against glycopeptide-resistant Enterococcus faecium isolate HS05446 harboring MLST sequence type ST17 and pulsotype B expressing vanA gene cluster isolated from urine of patient by Etest.
The test system of experiment [11] is Enterococcus faecium. The experiment can be described thus: Antimicrobial activity against glycopeptide-resistant Enterococcus faecium isolate HS0761 harboring MLST sequence type ST78 and pulsotype C expressing vanM gene cluster isolated from urine of patient by Etest.
Experiment [12] concerns Enterococcus faecium. As to the kind of experiment: Antimicrobial activity against glycopeptide-resistant Enterococcus faecium isolate HS0847 harboring MLST sequence type ST78 and pulsotype E expressing vanM gene cluster isolated from urine of patient by Etest.
The test system of experiment [13] is Enterococcus faecalis. The experiment can be described thus: Induction of VanM gene cluster in glycopeptide-resistant Enterococcus […] isolate HS0661 harboring MLST sequence type ST78 and pulsotype C expressing vanM gene cluster isolated from exudate of patient assessed as UDP-MurNAc-tetrapeptide-D-lactate at 50 ug/mL by LC-MS method. Format: functional, organism-based. In a few lines: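 Efm-HS0661 was grown in BHI broth to OD650 0.4, then exposed to glycopeptide at 50 μg/ml for a further 120 min. Peptidoglycan precursors were extracted and separated on a C18 column at 30 μl/min using a linear gradient over 18 min. Eluent A was 10 mM ammonium acetate, pH 5; eluent B was 2% acetonitrile in the same buffer. Precursors were identified by MS from fragments at m/z 562 and 747.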

In brackets after ≈: the same amount, converted by molar mass. Activity calls are given as the source filed them. No cut-off for these calls is given here.

Consider `C[C@H]1c2cccc(O)c2C(=O)C2=C(O)[C@]3(O)C(=O)C(C(N)=O)=C(O)[C@@H](N(C)C)[C@@H]3[C@@H](O)[C@@H]21.O` [DOXYCYCLINE], for which the MIC (usually the lowest concentration that inhibits growth of the organism) amounted to 6 µg/mL in experiment [1]; 0.094 µg/mL in [2]; 0.19 µg/mL in experiment [3]; 0.19 µg/mL in [4]; 0.125 µg/mL in experiment [5]; 32 µg/mL in experiment [6]. In addition, the minimum inhibitory concentration (MIC) in experiment [7] came to 0.094 µg/mL; in experiment [8], 0.19 µg/mL; in experiment [9], 0.125 µg/mL; in [10], 6 µg/mL; in experiment [11], 0.125 µg/mL; in [12], 0.094 µg/mL.
Turning to `CN[C@H](CC(C)C)C(=O)N[C@H]1C(=O)N[C@@H](CC(N)=O)C(=O)N[C@H]2C(=O)N[C@H]3C(=O)N[C@H](C(=O)N[C@H](C(=O)O)c4cc(O)cc(O)c4-c4cc3ccc4O)[C@H](O)c3ccc(c(Cl)c3)Oc3cc2cc(c3O[C@@H]2O[C@H](CO)[C@@H](O)[C@H](O)[C@H]2O[C@H]2C[C@](C)(N)[C@H](O)[C@H](C)O2)Oc2ccc(cc2Cl)[C@H]1O` [VANCOMYCIN], the MIC in [1], in [2], in experiment [3], in experiment [4], in experiment [5] and in [6] was over 256 µg/mL in each case. Besides, the MIC in experiment [7] was 0.75 µg/mL (≈ 0.518 µM); in experiment [8], over 256 µg/mL; in [9] it was over 256 µg/mL; in experiment [10], over 256 µg/mL; in [11] it was over 256 µg/mL; in [12], over 256 µg/mL. Also, the result in [13] was Active.
Turning to `O=C1CN(/N=C/c2ccc([N+](=O)[O-])o2)C(=O)N1` [NITROFURANTOIN], the MIC is over 512 µg/mL in experiment [1]; 16 µg/mL (≈ 67.2 µM) in experiment [2]; 196 µg/mL (≈ 823 µM) in [3]; 128 µg/mL (≈ 537 µM) in experiment [4]; 64 µg/mL (≈ 269 µM) in [5]; 32 µg/mL (≈ 134 µM) in experiment [6]. The MIC is 16 µg/mL (≈ 67.2 µM) in experiment [7]; 128 µg/mL (≈ 537 µM) in experiment [8]; 128 µg/mL (≈ 537 µM) in experiment [9]; 16 µg/mL (≈ 67.2 µM) in experiment [10]; 64 µg/mL (≈ 269 µM) in experiment [11]; 64 µg/mL (≈ 269 µM) in [12].
Consider `CC(=O)NC[C@H]1CN(c2ccc(N3CCOCC3)c(F)c2)C(=O)O1` [LINEZOLID], for which the MIC worked out at 1.5 µg/mL (≈ 4.45 µM) in experiment [1]; 1 µg/mL (≈ 2.96 µM) in [2]; 1.5 µg/mL (≈ 4.45 µM) in experiment [4]; 1.5 µg/mL (≈ 4.45 µM) in experiment [5]; 1.5 µg/mL (≈ 4.45 µM) in experiment [7]; 1.5 µg/mL (≈ 4.45 µM) in [8]. Moreover, the MIC in experiment [9], in [10] and in experiment [11] was 1.5 µg/mL (≈ 4.45 µM) in each case.
For `CO[C@H]1/C=C/O[C@@]2(C)Oc3c(C)c(O)c4c(O)c(c(/C=N/N5CCN(C)CC5)c(O)c4c3C2=O)NC(=O)/C(C)=C\C=C\[C@H](C)[C@H](O)[C@@H](C)[C@@H](O)[C@@H](C)[C@H](OC(C)=O)[C@@H]1C` [RIFAMPIN], the MIC in [1] is 4 µg/mL (≈ 4.86 µM); in [2], over 32 µg/mL; in experiment [3] it was 8 µg/mL (≈ 9.72 µM); in experiment [4], 0.25 µg/mL (≈ 0.304 µM); in experiment [5] it was 4 µg/mL (≈ 4.86 µM); in [6] it was 16 µg/mL (≈ 19.4 µM). The MIC in experiment [7] is over 32 µg/mL; in experiment [8] it was over 32 µg/mL; in experiment [9], 0.19 µg/mL (≈ 0.231 µM); in experiment [10] it was 4 µg/mL (≈ 4.86 µM); in [11], 3 µg/mL (≈ 3.65 µM); in experiment [12] it was over 32 µg/mL.

Source of the values: ChEMBL document CHEMBL1687792, “vanM, a new glycopeptide resistance gene cluster found in Enterococcus faecium” (2010).
